# UCH37 inh = inhibitors of human deubiquitinating enzyme UCH37; 330,000 compounds, 0.33% hits; inhibition, % (concentration not given with the values); purified proteasome/UCH37, Ub-AMC cleavage fluorescence; Q9Y5K5;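 active means mean inhibition over replicate wells above about 20%, limit read from the data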;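 further: 0% = compound-free wells with enzyme and 100% = wells lacking proteasome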
#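 Schedule: 30 min plus 25 min, room temperature / Material: human UCH37 within purified proteasomes / Technique: AMC fluorescence intensity at 355/460 nm / Buffer or medium: pH 7.4 Tris-HCl (50 mM) with ovalbumin, ATP-MgCl2, DTT / Controls: wells without proteasome as full block, compound-free enzyme plus substrate as uninhibited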
# aDG glyco up = alpha-DG glycosylation activation. Pro5-aDG cells, alpha-DG glycosylation AlphaScreen (IIH6); 0% Pro5, 100% B10-LARGE cell signal. activation, % at 10 µM. 360,000 compounds, 0.22% hits. AID 624168;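 active means activation of at least 8% versus controls, or a plate z-score of at least 8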;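 further: Pro5 are CHO cells carrying HIG-tagged alpha-DG that lacks glycosylation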
# PKA-R1A act = activates the PKA-R1A holoenzyme complex. PKA-R1A dissociation, Cy5-IP20 fluorescence polarization; scaled: DMSO 0%, 113 µM cGMP 100%. activation, % at 11.4 µM. 340,000 compounds, 0.083% hits. AID 504707;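 active means percent activation above the mean of all tested compounds plus 3 SD, cut at about 19% in these data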;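 further: higher means more PKAc released from R1A so a rise in polarization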
# CTSL1 counter = cathepsin L1 inhibition, PFM18AAP counter-screen; recombinant F. hepatica cathepsin L1, Z-Leu-Arg-MCA fluorescence; inhibition, % at 5.96 µM; 300,000 compounds, 0.49% hits; AID 1906;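 active means inhibition above the mean of all tested compounds plus 3 SD, set per screening campaign, cut at about 17% in these data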;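 further: 0% = plate median of test compound wells and 100% = 1 µM Z-Phe-Ala-diazomethylketone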
# PKA-R2B act = activators of human PKA-R2B complex | AID 504700 | 340,000 compounds, 0.079% hits | PKA-R2B holoenzyme dissociation, Cy5-IP20 fluorescence polarization; R2B truncated from residue 108, S112A mutant; 0% DMSO only, 100% 113 µM cGMP | activation, % at 11.4 µM;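 active means activation above a cutoff set at the mean over all compounds plus 3 SD, cut at about 18% in these data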;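 further: higher means more holoenzyme dissociation and a rise in polarization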
# Target sequence (P31323 whole entry, looked up, other chains not shown, the tested form may be a part): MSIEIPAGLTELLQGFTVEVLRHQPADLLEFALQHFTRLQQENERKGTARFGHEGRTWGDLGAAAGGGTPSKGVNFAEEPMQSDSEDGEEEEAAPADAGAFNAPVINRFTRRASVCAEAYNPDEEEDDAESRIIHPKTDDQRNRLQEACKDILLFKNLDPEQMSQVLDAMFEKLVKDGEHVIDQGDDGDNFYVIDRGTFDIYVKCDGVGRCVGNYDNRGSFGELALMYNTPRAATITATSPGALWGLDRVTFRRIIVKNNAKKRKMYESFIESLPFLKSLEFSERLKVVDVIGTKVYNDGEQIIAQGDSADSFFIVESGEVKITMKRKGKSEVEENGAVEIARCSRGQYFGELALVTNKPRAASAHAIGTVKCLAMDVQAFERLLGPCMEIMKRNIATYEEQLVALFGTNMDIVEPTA
# UCH37 reconfirm = reconfirmed inhibitor of human deubiquitinase UCH37 | shares compounds with UCH37 inh | Proteasome-bound UCH37, Ub-AMC cleavage fluorescence | inhibition, % at 20 µM | 480 compounds, 27% hits;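 active means average inhibition over replicates above about 50%, so the earlier screening hit is confirmed, limit read from the data; inactive means the rest, counted as false positives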;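 further: based on cleavage rate fitted by regression over a 30 min kinetic read; 0% = proteasome plus Ub-AMC and 100% = Ub-AMC without proteasome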
# Starred values were filed as active, the others as inactive; . = not tested or not shown. Rows were chosen to be rich in hits. Some 0.94% of all compounds tested hit in one or more screens of this group.
SMILES,UCH37 inh,aDG glyco up,PKA-R1A act,CTSL1 counter,PKA-R2B act,UCH37 reconfirm
CCN(CC)CCCNC1=C(Cl)C(=O)c2ccccc2C1=O,27*,9.2*,-8,17*,-14,39
COc1cc(C=NNc2nc3ccccc3s2)ccc1OC(=O)c1ccccc1F,-4,.,.,.,.,.
Cc1ccc(S(=O)(=O)N[C@H](C(=O)OCC(=O)NC(=O)Nc2ccc3c(c2)OCCO3)C(C)C)cc1,1,0,8,-10,6,.
C#CCOCCOCCOCCNc1nc(N2CCN(C(=O)Cn3cc(CCO)nn3)CC2)nc(N2CCN(C(=O)[C@H]([C@@H](C)O)n3cc(CCCCN)nn3)CC2)n1,38*,0,5,-2,-1,19
CCOC(=O)/C(=C/C=C1\Sc2ccccc2N1CC)C(C)=O,30*,0,3,7,-4,32
Nc1c(N(Cc2ccccc2)C(=O)COc2ccc(F)cc2Cl)c(=O)[nH]c(=O)n1Cc1ccccc1,5,0,2,.,-4,.
Cc1[nH][nH]c(=O)c1C(c1c(C)[nH][nH]c1=O)c1cn(Cc2ccc(Cl)c(Cl)c2)c2ccccc12,47*,0,4,10,2,24
Cc1[nH]n(-c2ccccc2)c(=O)c1C(C[N+](=O)[O-])c1ccc(Cl)cc1 (centres undefined),41*,2,4,1,-5,-1
O=C(O)c1ccccc1NS(=O)(=O)c1ccc(N/N=C/c2cccc(O)c2O)c([N+](=O)[O-])c1,.,0,4,.,-3,.
COc1ccccc1-c1coc2cc(O)cc(O)c2c1=O,48*,0,-2,3,-4,-6
CC(C)(C)c1ccc(NC(=O)COC(=O)c2ccc([N+](=O)[O-])s2)cc1,3,0,5,13,-11,.
CCCC1=C(C(=O)OCC)C(c2ccc(O)cc2)n2ncnc2N1 (centres undefined),0,0,2,1,-1,.
CCCCCc1ccc(-c2cn(Cc3ccc(C)cc3)nn2)cc1,35*,0,4,3,6,2
CNC1=C(N(C(C)=O)c2ccc(Br)cc2)C(=O)c2ccccc2C1=O,51*,8.7*,-5,33*,3,74*
CC(=NO)c1ccco1,0,.,.,.,.,.
CC(C)=CCCC(C)NC(=O)NC1CCCCC1 (centres undefined),21*,0,2,7,-2,67*
COc1ccc(C(=O)Nc2cccc(C(C)=NNC(=O)c3ccoc3C)c2)cc1OC,-1,.,.,.,.,.
O=c1[nH]c(=S)[nH]c2c1C(c1ccc(Br)cc1)c1c([nH]c(=S)[nH]c1=O)O2,27*,0,9,8,4,38
Oc1ccc(C=NNC(=S)NN=Cc2ccc(O)cc2)cc1,13,.,.,.,.,.
Cc1ccccc1OCC(=O)ON=C(N)Cc1ccc(Cl)cc1,44*,.,.,.,.,15
CC(=O)Nc1ccc(C=NNc2ccc(S(=O)(=O)Nc3ccccc3C(=O)O)cc2[N+](=O)[O-])cc1,18,0,-7,.,-12,.
CN(C)c1cccc2c(C=NO)ccc(N(C)C)c12,0,.,.,.,.,.
O=C(N=Nc1c(O)[nH]c2ccc([N+](=O)[O-])cc12)c1ccccc1[N+](=O)[O-],61*,0,-5,7,-2,14
Cc1cc(C)nc(N=C(N)Nc2cccc([N+](=O)[O-])c2)n1,3,.,.,.,.,.
COc1ccc(N2C(=O)[C@@H]3[C@H](C2=O)[C@H]2c4ccccc4C=CN2[C@@H]3C(C)=O)cc1,37*,0,-3,11,-10,-2
SMILES,UCH37 inh,aDG glyco up,PKA-R1A act,CTSL1 counter,PKA-R2B act,UCH37 reconfirm
CC(=O)N(N=C1Sc2ccccc2C1=O)c1ccccc1C,83*,.,.,.,.,62*
O=C(NN=Cc1ccc2c(c1)OCO2)c1cc(-c2ccccc2Cl)nc2ccccc12,-17,.,.,.,.,.
CC(=O)Nc1nc(SCC(=O)NCc2ccc(F)cc2)[nH]c(=O)c1NC(=O)c1cccs1,43*,1,-9,1,0,9
COc1cc(C2C(C(=O)c3ccc(C)o3)=C(O)C(=O)N2c2cc(C)on2)ccc1O (centres undefined),46*,0,-8,6,-10,14
O=C1C(Cl)=C(NCCc2ccccc2)C(=O)N1CCc1ccccc1,-50,0,3,-2,4,.
N#Cc1ccc(C=NN=C(N)N)cc1,3,.,.,.,.,.
O=C(O)CN1C(=O)/C(=C\c2cc(Br)ccc2OCc2ccc(F)cc2)SC1=S,27*,0,-3,-4,-12,69*
O=C1NC(=O)/C(=C/c2cccc3ccccc23)S1,8,0,4,4,-6,.
NC(=S)n1[nH]c(-c2ccccc2)c(N=Nc2ccccc2C(=O)N2CCOCC2)c1=O,54*,0,-3,1,0,6
CC1CCCCN1CCCNC(=O)c1nn(C)c2c1CSc1ccccc1-2 (centres undefined),.,2,-4,0,-1,.
Clc1ccc(C2=NNC(=NCC3CCCO3)SC2)cc1 (centres undefined),51*,0,-13,2,-3,4
COc1ccc(C=NNC(=S)NCC2CCCO2)cc1 (centres undefined),7,.,.,.,.,.
O=C(NN=Cc1cccc(OC(=O)c2cccc(Br)c2)c1)c1cccnc1,1,.,.,.,.,.
O=C(CCC(=O)Nc1ccc(F)cc1)NN=Cc1ccc(F)cc1,5,.,.,.,.,.
Cc1ccc(S(=O)(=O)N=C(c2ccccc2)N2CCOCC2)c(C)c1,0,.,.,.,.,.
CC(=O)Oc1c(Br)cc(N(C(C)=O)S(=O)(=O)c2ccccc2)c2ccccc12,36*,3.0*,-4,0,7,9
CC[C@]1(c2cccc(C)c2)C(=O)N(C(=O)OC)N1C(=O)OC,35*,0,-9,1,-5,-6
Nc1nonc1-n1nnc(C(=O)NN=Cc2ccc(Cl)cc2Cl)c1CN1CCOCC1,8,.,.,.,.,.
Cc1nc(CCNS(=O)(=O)c2cccnc2)cs1,1,0,1,-2,-5,.
CC(Oc1ccccc1)C(=O)N=Nc1c(O)[nH]c2ccc([N+](=O)[O-])cc12 (centres undefined),67*,0,-9,5,-8,46
CCOc1ccc(C2/C(=C(\O)c3cccc(OC)c3)C(=O)C(=O)N2c2cc(C)on2)cc1OC (centres undefined),49*,0,8,0,-6,26
COc1cccc(C=Nn2c(SC)nnc2-c2ccccc2)c1O,3,.,.,.,.,.
O=C(CN1C(=O)c2ccccc2C1=O)N1CCN(c2ccccc2)CC1,2,0,-12,1,-5,.
CCCC(c1nnnn1CC(=O)OCC)N(Cc1cc2ccc(C)cc2[nH]c1=O)C1CCCC1 (centres undefined),2,0,2,4,-3,.
NCCc1nnc(SCC(=O)Nc2ccc(Br)cc2)o1,7,0,-15,1,-3,.
Cc1cc(C(=O)NN=Cc2cccc([N+](=O)[O-])c2)c2ccccc2n1,2,.,.,.,.,.
CCOc1cc(N2CCOCC2)c(OCC)cc1NC(=O)COC(=O)COc1cc(C)cc(C)c1,0,0,10,-3,5,.

# Assay outcomes (PubChem)
